Most compounds without a hit are left out; they make up all but 2.3% or so of the library.
Cneo AK release = causes C. neoformans cell lysis; lysis activity, % at 15 µM; 360,000 tested, 0.2% active; adenylate kinase release luminescence, 4 h; normalised: neutral wells 0, clomiphene wells 100; AID 651654;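 active = mean lysis activity across replicates of at least 80%, whatever share of replicates individually reach that level; inactive = mean lysis activity below 80%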
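Test system: log-phase Cryptococcus neoformans yeast cells; Quantity: yeast cell density of 5 × 10^6 cells/mL; Buffer or medium: YPD; Doses: single compound concentration per well; Timing: 4 h at 37 °C static, read 1 h later; Measured by: AK luminescence; Read-out basis: lysis from increased AK signal; Control set: Clomiphene as positive control.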
DENV2 CPE rescue = protects cells from dengue virus 2 cytopathic effect; 350,000 tested, 1.7% active; CPE inhibition, % at 9.99 µM; DENV2-infected cells, cytopathic effect rescue, plate reader; in the data active = CPE inhibition above about 20%, passing the limit was not always enough; inconclusive = no clear call, values can overlap the other calls; tested in BHK-21 cells
CFTR F508del cor = CFTR F508del correction in bronchial cells; activity (quench increase), % at 7.58 µM; 350,000 tested, 0.36% active; CFBE cells, YFP halide quenching; stimulated with forskolin plus potentiator P3; % fluorescence drop versus neutral controls;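 active = mean added fluorescence quench of at least 8% versus neutral control, with both replicates also reaching 8%; inconclusive = only one of the mean or replicate conditions met; inactive = mean below 8% and not both replicates reaching 8%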;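 also: cells transiently co-express mutant CFTR-F508del with the halide-sensitive YFP; corrector assay measuring rescue of mutant channel to the surface after 24 h compound exposure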
PDI inh = blocks human protein disulfide isomerase activity. PDI insulin aggregation turbidity, A650, 90 min. 350,000 tested, 0.052% active. inhibition, % at 10 µM;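 active = mean inhibition across replicates of 30% or more, whatever share of single replicates reach that level; inconclusive = mean inhibition below 30% while every single replicate reaches 30%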
ERp5 block = ERp5 (human) disulfide isomerase inhibition; AID 651711; 350,000 tested, 0.05% active; ERp5 insulin aggregation, absorbance 650 nm, 90 min; Q15084; inhibition, % at 9.99 µM;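 active = mean replicate inhibition above about 25%, with every replicate also reaching it, limit read from the data, passing the limit was not always enough; inconclusive = only one of those two criteria met; inactive = neither criterion met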
Target sequence (Q15084 whole entry, looked up): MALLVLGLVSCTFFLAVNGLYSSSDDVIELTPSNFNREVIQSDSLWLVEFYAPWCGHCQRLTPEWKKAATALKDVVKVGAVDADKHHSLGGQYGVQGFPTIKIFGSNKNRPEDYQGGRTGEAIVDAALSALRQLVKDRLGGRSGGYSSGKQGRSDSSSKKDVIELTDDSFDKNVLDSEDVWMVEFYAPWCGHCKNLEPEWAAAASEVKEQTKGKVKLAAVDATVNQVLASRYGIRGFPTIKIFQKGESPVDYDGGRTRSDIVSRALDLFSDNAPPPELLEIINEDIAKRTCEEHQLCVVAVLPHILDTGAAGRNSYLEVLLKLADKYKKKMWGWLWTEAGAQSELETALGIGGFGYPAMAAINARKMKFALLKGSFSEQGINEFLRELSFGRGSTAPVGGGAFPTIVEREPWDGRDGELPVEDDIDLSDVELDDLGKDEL
Statin myotox sup = protects C2C12 myotubes from simvastatin toxicity; ATP luminescence, 48 h; scaled: DMSO 0, geranylgeraniol control 100; rescue of ATP level, % at 7.49 µM; 330,000 tested, 0.78% active; AID 602340;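 active = mean ATP rescue above about 67%, or every replicate alone reaching that limit, limit read from the data, passing the limit was not always enough; inconclusive = no clear call, values can overlap the other calls; inactive = mean under the limit and some replicate under it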;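 also: myotubes were challenged with 10 µM simvastatin during compound exposure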
Of the large screens only hits and unclear results are named; the others gave an inactive call; ! = not active in a repeat.

COc1ccc(NC(=O)Nc2ccc3c(c2)C(=O)N([C@@H](C)CO)C[C@H](C)[C@H](CN(C)C(=O)Nc2cccc4ccccc24)O3)cc1	DENV2 CPE rescue 31 (no result: PDI inh)
CN1C(=O)c2cc(NC(=O)c3ccc(C(F)(F)F)cc3)ccc2OC[C@H]2O[C@@H](CC(=O)O)CC[C@H]21	none (no result: PDI inh)
CCC(=O)N1CC(=O)N2[C@H](C1)[C@H](c1ccc(C#CCC(C)C)cc1)[C@@H]2CO	none (no result: Cneo AK release, PDI inh, Statin myotox sup)
C[C@H](CO)N1C[C@H](C)[C@H](CN(C)S(=O)(=O)c2cccs2)Oc2ccc(NC(=O)Cc3cn(C)c4ccccc34)cc2C1=O	Statin myotox sup 104 (no result: PDI inh)
COc1ccc(OC)c(-c2nnc3n2N=C(c2ccc(OC)c(OC4CCCC4)c2)CS3)c1	none
C[C@@H]1CN([C@H](C)CO)C(=O)c2cc(NS(=O)(=O)c3ccc(F)cc3)ccc2O[C@@H]1CN(C)CC1CC1	none (no result: PDI inh)
CO[C@H]1CN(C)C(=O)c2ccc(NC(=O)C3CCCCC3)cc2OC[C@@H](C)NC[C@H]1C	DENV2 CPE rescue inconclusive (no result: PDI inh)
C[C@H]1CN([C@@H](C)CO)C(=O)CCCn2cc(nn2)CO[C@@H]1CN(C)S(=O)(=O)c1ccc(Oc2ccccc2)cc1	DENV2 CPE rescue 34.6!
CO[C@@H]1CN(C)C(=O)c2cc(NC(=O)C3CCC3)ccc2OC[C@@H](C)N(Cc2ccc(F)cc2)C[C@@H]1C	none (no result: PDI inh)
Cc1ccc(-c2cc(N)n(-c3ccc(F)cc3)n2)cc1	none (no result: Cneo AK release, Statin myotox sup)
CCc1c(-c2ccccc2F)ncn1Cc1cccc(-c2ccccc2)c1	DENV2 CPE rescue 59 (no result: Cneo AK release, PDI inh, Statin myotox sup)
Cc1ccc(S(=O)(=O)N(C)C[C@H]2OCCCC[C@@H](C)Oc3ccc(NS(=O)(=O)c4ccccc4)cc3C(=O)N([C@H](C)CO)C[C@H]2C)cc1	none (no result: PDI inh)
CC(C)(C)c1csc(NC(=O)Cc2cccs2)n1	CFTR F508del cor 9.7 (no result: Cneo AK release, Statin myotox sup)
COc1ccc(NC(=O)N(C)C[C@@H]2Oc3ccc(NS(=O)(=O)c4ccc(F)cc4)cc3C(=O)N([C@H](C)CO)C[C@@H]2C)cc1	none (no result: PDI inh)
Cc1ccc(S(=O)(=O)NCC[C@@H]2CC[C@H](NC(=O)Nc3cccc(F)c3)[C@@H](CO)O2)cc1	none (no result: PDI inh)
Cc1noc(C)c1S(=O)(=O)Nc1cccc2c1O[C@@H](CN(C)S(=O)(=O)c1ccccc1)[C@@H](C)CN([C@H](C)CO)C2=O	none (no result: PDI inh)
C[C@H](CO)N1C[C@H](C)[C@@H](CN(C)Cc2ccccn2)Oc2ncc(C#CC(C)(C)O)cc2C1=O	none (no result: PDI inh)
O=C(O)C[C@@H]1C[C@@H]2c3cc(NC(=O)C4CCOCC4)ccc3O[C@@H]2[C@H](CO)O1	DENV2 CPE rescue 27.6 (no result: Cneo AK release, PDI inh, Statin myotox sup)
O=C(N[C@H]1CC[C@@H](CC(=O)N2CCOCC2)O[C@H]1CO)c1cccc(F)c1	none (no result: PDI inh)
CCOC(=O)c1nn(C23CC4CC(CC(C4)C2)C3)c2c1C(=O)N(c1ccc(C)cc1)C2=O	Statin myotox sup 121 (no result: Cneo AK release, DENV2 CPE rescue, CFTR F508del cor, ERp5 block)
Cc1ccc(S(=O)(=O)Nc2ccc3c(c2)C(=O)N([C@H](C)CO)C[C@H](C)[C@@H](CN(C)S(=O)(=O)c2ccc(Cl)cc2)OCCCC[C@H](C)O3)cc1	DENV2 CPE rescue 36.8 (no result: PDI inh, ERp5 block, Statin myotox sup)
CC(C)(C)OC(=O)NCCCCCO	none
O=C(NC1Cc2ccccc2C1)[C@H]1[C@H](CO)[C@H]2Cn3c(cccc3=O)[C@@H]1N2Cc1ccccc1F	none (no result: PDI inh)
C[C@H]1CCCCO[C@H](CN(C)S(=O)(=O)c2cn(C)cn2)[C@@H](C)CN([C@@H](C)CO)C(=O)c2cc(NS(=O)(=O)c3cccs3)ccc2O1	none (no result: PDI inh)
CCOP(=O)(OCC)c1nc(-c2cccc3ccccc23)oc1NCCc1ccc(OC)cc1	Statin myotox sup 92
COC(=O)c1c(CC[C@@H](CO)NC(=O)N[C@H](Cn2cc(-c3cncn3C)nn2)C(C)C)oc(C(C)=O)c1C(=O)OC	none (no result: PDI inh, Statin myotox sup)
CC(=O)NC1(C(F)(F)F)NC(=O)N(CCc2ccccc2)C1=O (stereo not given)	none
C[C@@H]1CN([C@@H](C)CO)C(=O)c2cc(-c3ccccc3F)cnc2O[C@@H]1CN(C)C(=O)C1CCOCC1	DENV2 CPE rescue 60 (no result: PDI inh)
c1ccc(CSc2nnc(-c3ccccn3)n2-c2ccccc2)cc1	Statin myotox sup 107 (no result: DENV2 CPE rescue, CFTR F508del cor, ERp5 block)
CN(C)C(=O)[C@H]1[C@H](CO)[C@H]2Cn3c(ccc(C4=CCCC4)c3=O)[C@@H]1N2CC1CCOCC1	none (no result: CFTR F508del cor, PDI inh)
CC(C)NC(=O)N(C)C[C@@H]1Oc2c(NC(=O)C3CCCCC3)cccc2C(=O)N([C@@H](C)CO)C[C@@H]1C	Cneo AK release 84 (no result: PDI inh)
Cc1noc(C)c1S(=O)(=O)Nc1ccc2c(c1)C(=O)N([C@H](C)CO)C[C@@H](C)[C@H](CN(C)C(=O)C1CCCCC1)OCCCC[C@@H](C)O2	none (no result: PDI inh, Statin myotox sup)
C[C@@H]1CCCCO[C@@H](CN(C)Cc2ccccc2)[C@H](C)CN([C@@H](C)CO)C(=O)c2cc(NC(=O)NC3CCCCC3)ccc2O1	DENV2 CPE rescue 23.9 (no result: PDI inh, Statin myotox sup)
C[C@@H]1CCCCO[C@@H](CN(C)C(=O)Nc2cccc3ccccc23)[C@@H](C)CN([C@H](C)CO)C(=O)c2cc(NS(=O)(=O)c3ccc(F)cc3)ccc2O1	DENV2 CPE rescue inconclusive (no result: PDI inh, Statin myotox sup)
C[C@@H]1CN([C@H](C)CO)C(=O)Cc2cc(NS(C)(=O)=O)ccc2O[C@@H]1CN(C)Cc1ccc(Oc2ccccc2)cc1	none (no result: PDI inh)
O=C1NC[C@@H](CCCCN2CCN(CCc3ccc(O)cc3)C(=O)C2=O)N(Cc2ccccc2)C1=O	DENV2 CPE rescue 87 (no result: Cneo AK release, PDI inh, Statin myotox sup)
Cc1cc(C)cc(NC(=O)Cn2nnc(C(=O)NCc3cccs3)c2N)c1	DENV2 CPE rescue 27.0 (no result: Cneo AK release)
CCOc1cc(CNCc2cccs2)cc(Br)c1OC	Statin myotox sup 97 (no result: DENV2 CPE rescue, CFTR F508del cor, ERp5 block)
COc1ccccc1C(=O)Nc1ccc2c(c1)OC[C@H](C)N(CC1CC1)C[C@H](C)[C@@H](OC)CN(C)C2=O	none (no result: Cneo AK release, PDI inh, ERp5 block, Statin myotox sup)
CCN1[C@H](C(=O)NCCN2CCCCC2)[C@@H](CO)[C@@H]2Cn3c(ccc(-c4ccc(OC)cc4)c3=O)[C@@H]21	none (no result: CFTR F508del cor, PDI inh)
CC(O)(Cc1cccnc1)c1cccs1 (stereo not given)	DENV2 CPE rescue 77 (no result: Cneo AK release, Statin myotox sup)
COC(=O)CN(n1cnnc1)S(=O)(=O)c1ccc(C)cc1	none (no result: DENV2 CPE rescue, CFTR F508del cor, ERp5 block)
COc1cc(OC)cc(C(=O)Nc2ccc(N3CCN(C(=O)c4cccs4)CC3)cc2)c1	DENV2 CPE rescue 52.9
